Data set [1] is described as follows: solubility at pH 4. It counts as physicochemical. As to conditions: buffer.
Data set [2] is described as follows: solubility at pH 7.4. Type of data set: physicochemical. The conditions noted are these: buffer. In a few lines:
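DMSO solution diluted 20-fold into PBS with 25 mM potassium phosphate pH 7.4 (final 5% DMSO) to precipitate; stirred 1 h at 22 °C, centrifuged 20000g 5 min; supernatant quantified by HPLC against DMSO standard.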

For data set [3], the species on record is Mus musculus. Put plainly: Anticonvulsant activity against audiogenic seizure model using DBA/2 mice. Type of data set: functional. In a few lines:
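Male DBA/2 mice, 3–4 weeks old (6.5–12 g, 20–23 days); iv dosing into retro-orbital sinus, tested 15 or 45 min later. Sound stimulus in enclosed chamber until tonic extension or max 60 s. Tonic seizure occurrence used for ED50 by probit analysis; each mouse used once per time/dose point.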

Data set [4] addresses Voltage-dependent N-type calcium channel subunit alpha-1B (Homo sapiens, UniProt Q00975). In words: Inhibition of N-type calcium channels in IMR32 human neuroblastoma cells. Type of data set: functional. In a few lines:
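Differentiated IMR32 cells (dibutyryl cAMP 1 mM + BrdU 2.5 μM, 7–13 days), Indo-1 AM loaded; 10 min compound preincubation at 30 °C with 5 μM nitrendipine; high-K+ depolarization, fluorescence ratio 400/490 nm (ex 350 nm). Percent inhibition of K+-evoked Ca2+ rise; IC50 from five-point curves, four-parameter logistic fit.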

Data set [5] has as its system Mus musculus. Put plainly: Anticonvulsant activity at 30 mg/kg tested against audiogenic seizure model using DBA/2 mice. It counts as functional. In a few lines:
(§1)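 Male DBA/2 mice, 3–4 weeks old (6.5–12 g, 20–23 days), n = 5 per dose, given iv into retro-orbital sinus; tested 15 or 45 min post-dose with sound stimulus until tonic extension or max 60 s. Value is percentage of mice without tonic seizure.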

Data set [6] concerns Mus musculus. Put plainly: Anticonvulsant activity at 10 mg/kg tested against audiogenic seizure model using DBA/2 mice. It counts as functional. In a few lines:
as §1

In brackets after ≈: the same amount, converted by molar mass.

The source of these data is ChEMBL document CHEMBL1132688, “Synthesis of a series of 4-benzyloxyaniline analogues as neuronal N-type calcium channel blockers with improved anticonvulsant and analgesic properties” (J Med Chem, 1999).

Sequence of Voltage-dependent N-type calcium channel subunit alpha-1B (Q00975 whole entry): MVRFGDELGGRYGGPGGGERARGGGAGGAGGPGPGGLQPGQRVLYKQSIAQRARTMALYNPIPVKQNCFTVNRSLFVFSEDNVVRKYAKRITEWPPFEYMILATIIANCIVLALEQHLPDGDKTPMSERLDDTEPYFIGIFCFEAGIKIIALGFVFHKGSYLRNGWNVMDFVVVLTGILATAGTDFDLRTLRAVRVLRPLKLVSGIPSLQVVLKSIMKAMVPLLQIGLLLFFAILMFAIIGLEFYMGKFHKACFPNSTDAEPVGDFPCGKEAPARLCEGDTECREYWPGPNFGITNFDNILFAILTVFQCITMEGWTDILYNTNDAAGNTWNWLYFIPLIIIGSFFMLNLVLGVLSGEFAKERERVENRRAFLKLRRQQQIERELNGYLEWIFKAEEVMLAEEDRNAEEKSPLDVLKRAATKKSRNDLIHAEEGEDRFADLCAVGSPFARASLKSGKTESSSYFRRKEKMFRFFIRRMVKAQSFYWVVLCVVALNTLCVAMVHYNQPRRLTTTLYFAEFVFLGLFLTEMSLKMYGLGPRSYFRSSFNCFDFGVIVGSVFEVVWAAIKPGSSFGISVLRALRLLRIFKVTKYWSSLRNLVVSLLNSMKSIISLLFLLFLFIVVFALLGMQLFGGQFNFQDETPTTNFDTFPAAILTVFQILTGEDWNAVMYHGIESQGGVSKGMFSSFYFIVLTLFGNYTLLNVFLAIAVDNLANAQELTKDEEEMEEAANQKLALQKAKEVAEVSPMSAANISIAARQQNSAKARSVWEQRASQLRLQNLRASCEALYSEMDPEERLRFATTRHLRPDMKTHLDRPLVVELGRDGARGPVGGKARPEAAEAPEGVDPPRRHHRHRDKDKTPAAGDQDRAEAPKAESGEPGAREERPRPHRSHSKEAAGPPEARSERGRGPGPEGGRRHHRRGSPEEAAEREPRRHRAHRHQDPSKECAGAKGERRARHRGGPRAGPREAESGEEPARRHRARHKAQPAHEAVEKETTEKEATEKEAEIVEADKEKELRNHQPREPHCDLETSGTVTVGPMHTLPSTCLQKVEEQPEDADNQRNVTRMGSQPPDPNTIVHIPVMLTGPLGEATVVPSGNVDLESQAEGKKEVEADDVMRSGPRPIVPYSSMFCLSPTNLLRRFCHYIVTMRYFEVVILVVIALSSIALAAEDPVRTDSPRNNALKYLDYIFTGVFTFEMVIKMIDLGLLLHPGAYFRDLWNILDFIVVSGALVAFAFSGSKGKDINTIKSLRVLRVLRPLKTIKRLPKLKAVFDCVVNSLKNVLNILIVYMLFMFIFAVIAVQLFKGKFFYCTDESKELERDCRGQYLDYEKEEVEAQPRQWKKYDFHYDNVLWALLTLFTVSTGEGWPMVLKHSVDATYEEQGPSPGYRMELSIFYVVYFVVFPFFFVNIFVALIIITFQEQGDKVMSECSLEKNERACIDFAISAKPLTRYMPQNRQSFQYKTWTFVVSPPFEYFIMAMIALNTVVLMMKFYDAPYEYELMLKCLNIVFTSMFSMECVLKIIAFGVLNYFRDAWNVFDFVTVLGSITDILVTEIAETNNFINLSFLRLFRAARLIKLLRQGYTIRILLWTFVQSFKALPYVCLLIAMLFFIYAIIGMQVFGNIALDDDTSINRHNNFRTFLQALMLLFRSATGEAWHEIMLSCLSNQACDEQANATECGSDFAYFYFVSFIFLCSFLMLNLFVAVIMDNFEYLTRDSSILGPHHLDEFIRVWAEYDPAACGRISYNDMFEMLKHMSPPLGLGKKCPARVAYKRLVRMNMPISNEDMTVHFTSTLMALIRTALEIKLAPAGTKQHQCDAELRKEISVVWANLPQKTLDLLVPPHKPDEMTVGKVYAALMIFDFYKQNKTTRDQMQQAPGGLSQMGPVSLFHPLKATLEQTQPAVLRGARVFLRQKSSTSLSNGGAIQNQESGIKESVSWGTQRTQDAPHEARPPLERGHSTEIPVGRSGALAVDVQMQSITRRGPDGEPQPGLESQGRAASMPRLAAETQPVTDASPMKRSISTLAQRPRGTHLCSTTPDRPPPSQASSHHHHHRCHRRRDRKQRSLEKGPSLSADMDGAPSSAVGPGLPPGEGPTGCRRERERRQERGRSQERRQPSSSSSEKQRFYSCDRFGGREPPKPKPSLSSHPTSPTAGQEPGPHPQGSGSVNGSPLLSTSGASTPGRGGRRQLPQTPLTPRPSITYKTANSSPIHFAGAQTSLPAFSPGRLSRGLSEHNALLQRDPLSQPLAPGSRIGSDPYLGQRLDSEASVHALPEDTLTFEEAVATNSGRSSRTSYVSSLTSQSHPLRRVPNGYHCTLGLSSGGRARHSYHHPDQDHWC

As to `CC(C)=CCN(c1ccc(OCc2ccccc2)cc1)C1CCN(C(=O)[C@@H](N)CC(C)C)CC1`, the solubility (usually the dissolved amount per volume that the medium holds) in data set [1] worked out at 100000 µM (≈ 46400 µg/mL); in data set [2] it was 87 µM (≈ 40.3 µg/mL). Further, in data set [3], the ED50 (usually the dose at which the effect has come halfway, by size or by number of responders) worked out at 6 mg/kg. In addition, the IC50 (commonly the concentration that inhibits the measured activity by half) in data set [4] came out at 670 nM.
Regarding `CCN(c1ccc(OCc2ccccc2)cc1)C1CCN(C(=O)[C@H](CC(C)C)NC(=O)N2CCCCCC2)CC1`, in data set [5], the Anticonulsant activity was found to be 0%.
On to `CC(C)=CCN(C[C@H](C)NC(=O)[C@H](CC(C)C)NC(=O)N1CCCCCC1)c1ccc(OCc2ccccc2)cc1`, for which the IC50 in data set [4] is 1000 nM.
Take `CC(C)=CCN(c1ccc(OCc2ccccc2)cc1)C1CCN(C(=O)[C@H](CC(C)C)NCCC(C)C)CC1`: the Anticonulsant activity in data set [6] is listed as 20%.
`CC(C)=CCN(c1ccc(OCc2ccccc2)cc1)C1CCNCC1`: the IC50 in data set [4] amounted to 4700 nM.
`CC(C)=CCN(c1ccc(OCc2ccccc2)cc1)C1CCN(C(=O)[C@H](CC(C)C)NC(=O)N2CCCCCC2)CC1` registered an Anticonulsant activity in data set [5] of 0%.
With `CC(C)=CCN(c1ccc(OCc2ccccc2)cc1)C1CCCN(C(=O)[C@H](CC(C)C)NC(=O)N2CCCCCC2)C1` (stereo partly drawn), in data set [4], the IC50 worked out at 1500 nM.
Regarding `CC(C)C[C@H](NC(=O)N1CCCCCC1)C(=O)N1CCC(N(CCC(C)O)c2ccc(OCc3ccccc3)cc2)CC1` (stereo partly drawn), the solubility in data set [2] is 4 µM (≈ 2.37 µg/mL). Moreover, the IC50 in data set [4] worked out at 4600 nM.
Molecule `CC(C)C[C@H](NC(=O)N1CCCCCC1)C(=O)N1CCC(Nc2ccc(OCc3ccccc3)cc2)CC1` yielded an Anticonulsant activity in data set [5] of 60%.
